In one series the test system is Vero. In words: Cytotoxicity against African green monkey Vero cells. Format: cell-based. The note with it: Chlorocebus sabaeus.
The subject of series [1] is Mycolicibacterium smegmatis. In words: Antibacterial activity against Mycobacterium smegmatis harboring 126E6 mutant measured after 24 hrs by resazurin microdilution assay. Format: functional. In a few lines:
(§1)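 Two-fold drug dilutions in 96-well plates with species-appropriate medium. Each well receives an inoculum of about 1 × 10^3 UFC. Each plate has a no-drug growth control and a no-bacteria medium control. Resazurin is added to 0.003% final. Incubation time and temperature vary by species. MIC is the lowest concentration preventing the blue-to-pink (resorufin) colour change.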
In general terms: The colour change of resazurin is a common sign of viable cells or microbes.

Series [2] concerns Mycobacterium tuberculosis. In words: Antibacterial activity against Mycobacterium tuberculosis H37Rv after 7 days by resazurin microdilution assay. Format: functional. The note with it: 168 h. In a few lines: as §1
For series [3], the system named is Mycolicibacterium aurum. In words: Antibacterial activity against Mycobacterium aurum after overnight incubation by resazurin microdilution assay. The class given is functional. In a few lines: (§2)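 Mycobacteria were cultured in Middlebrook 7H9 with ADC and glycerol, at 32 °C for M. marinum (4 days) or with overnight incubation for M. aurum. Resazurin microdilution used 2-fold dilutions and about 1 × 10^3 UFC per well, with growth and medium controls. Resazurin 0.003% final. MIC defined as the lowest concentration preventing the blue-to-pink change.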

The next series concerns Mycobacterium marinum. In words: Antibacterial activity against Mycobacterium marinum after 4 days by resazurin microdilution assay. The class given is functional. To be noted: 96 h. In short, it runs like this: as §2
Series [4] relates to Mycolicibacterium smegmatis. In words: Antibacterial activity against Mycobacterium smegmatis MC2 155 by resazurin microdilution assay. Format: functional. The note with it: str. MC2 155. In short, it runs like this:
as §1

In another series the test system is Mycobacterium avium. Nature of the series: Antibacterial activity against Mycobacterium avium after 7 days by resazurin microdilution assay. The class given is functional. The note with it: 168 h. In short, it runs like this:
as §1

For a further series, the system named is Escherichia coli. In words: Antibacterial activity against Escherichia coli after 6 hrs by resazurin microdilution assay. The class given is functional. In a few lines: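 Clinical isolate of E. coli in Mueller−Hinton broth at 37 °C, 6 h incubation. Two-fold dilution series in 96-well plates with about 1 × 10^3 UFC per well. Growth and medium-only controls were run. Resazurin at 0.003% final. MIC taken as the lowest concentration blocking reduction of resazurin (blue) to resorufin (pink).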

The next series has as its system Streptococcus agalactiae. In words: Antibacterial activity against Streptococcus agalactiae NEM316 by resazurin microdilution assay. Format: functional. In short, it runs like this:
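S. agalactiae NEM316 in Todd−Hewitt broth at 37 °C. Compounds were tested as 2-fold dilutions in 96 wells with an inoculum of about 1 × 10^3 UFC per well. Controls without antibiotic or without bacteria were included. Resazurin 0.003% final. MIC was the lowest concentration preventing the color change from blue to pink.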

The next series has as its system Staphylococcus aureus. Nature of the series: Antibacterial activity against Staphylococcus aureus by resazurin microdilution assay. Format: functional. In a few lines: (§3)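 Clinical isolates were grown at 37 °C in Mueller−Hinton broth. Two-fold dilutions were made in 96-well plates and inoculated with about 1 × 10^3 UFC per well. Growth controls (no antibiotic) and medium controls (no bacteria) were included. Resazurin was added to 0.003% final. MIC was the lowest concentration that prevented the blue-to-pink color change.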

The next series deals with Pseudomonas aeruginosa. Nature of the series: Antibacterial activity against Pseudomonas aeruginosa by resazurin microdilution assay. Format: functional. In a few lines:
as §3

The test system of a further series is Klebsiella aerogenes. Nature of the series: Antibacterial activity against Enterobacter aerogenes by resazurin microdilution assay. Format: functional. In short, it runs like this:
as §3

Another series deals with Klebsiella pneumoniae. Nature of the series: Antibacterial activity against Klebsiella pneumoniae by resazurin microdilution assay. Format: functional. In short, it runs like this:
as §3

The test system of series [5] is Mycolicibacterium aurum. Nature of the series: Growth inhibition of Mycobacterium aurum at 0.4 uM after overnight incubation by resazurin microdilution assay relative to control. The note with it: read-out: GI. The class given is functional. In a few lines:
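Single-concentration screen at 0.15 μg/mL (average 0.4 μM). M. aurum (20-fold dilution of an OD600 0.2–0.3 culture) was grown in 7H9 with 0.1% casitone, 0.5% glycerol, OADC and 0.002% resazurin for 18 h at 37 °C. Read-out was ΔOD (OD570 − OD604). Percent viability was normalized to DMSO (100%) and kanamycin (0%) controls.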

Series [6] can be described thus: Drug metabolism in Mycobacterium smegmatis 126E6 assessed as NfnB-mediated hydroxyl […] formation after 3 hrs by LC-MS/MS analysis. Format: ADME. To be noted: mycolicibacterium smegmatis. In a few lines:
(§4)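 M. smegmatis wild type or transposon mutant 126E6 was grown in 7H9 to OD600 0.6 at 37 °C. 5 mL aliquots received 0.3 mg of compound or none and were incubated 3 h. Cultures were sonicated, cleared and filtered (0.45 μm), then mixed with acetonitrile/methanol/water. Analysis was aqueous normal-phase LC with ESI QTOF, reported as ion counts per mL, including the hydroxylamine intermediate (m/z 372.0012).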

The test system of series [7] is Mycolicibacterium smegmatis. In words: Antibacterial activity against Mycobacterium smegmatis harboring 126E6 mutant at 51.6 uM measured after 24 hrs by resazurin microdilution assay. The class given is functional. In short, it runs like this: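 Hypersensitivity screen of the M. smegmatis Tn611 transposon mutant collection. Wells receive 2 μL from each mutant in Middlebrook 7H9 with ADC, 0.05% Tween 80, kanamycin and PANTA, with compound at 20 μg/mL final. Drug-free plates serve as growth controls. Plates are incubated 48 h at 37 °C, with resazurin (0.003% final) added at 24 h. Clones failing to grow are scored.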

Series [8] relates to Mycolicibacterium smegmatis. Nature of the series: Drug metabolism in Mycobacterium smegmatis assessed as hydroxyl […] formation after 3 hrs by LC-MS/MS analysis. Format: ADME. In short, it runs like this:
as §4

Molecules are shown by their SMILES. Values after ≈ are worked out from the molar mass of the structure shown. Active and inactive are the calls of the source. Bounds are passed on as bounds.

In general, IC50 refers to the point on the concentration scale where inhibition reaches its midpoint. Broadly, the MIC is the lowest concentration found to suppress growth.

On to `O=C(Nc1ncc([N+](=O)[O-])s1)c1ccc(Cl)cc1Cl`, for which, in the series on Vero, the IC50 is > 100 µM. In addition, the minimum inhibitory concentration (MIC) in series [1] turned out to be 18.6 µM (≈ 5.92 µg/mL); in series [2] it was 78.5 µM (≈ 25 µg/mL); against Mycolicibacterium aurum [3], 2.45 µM (≈ 0.779 µg/mL); against Mycobacterium marinum, 18.8 µM (≈ 5.98 µg/mL); in series [4], 78.5 µM (≈ 25 µg/mL); in the series with Mycobacterium avium it was 46.6 µM (≈ 14.8 µg/mL). For the same compound, the MIC was > 93 µM in the series on Escherichia coli; > 93 µM against Streptococcus agalactiae; 6.2 µM (≈ 1.97 µg/mL) in the series with Staphylococcus aureus; 93 µM (≈ 29.6 µg/mL) against Pseudomonas aeruginosa; > 93 µM in the series with Klebsiella aerogenes; > 93 µM in the series with Klebsiella pneumoniae. The inhibition of growth at 0.4 µM with Mycolicibacterium aurum [5] is > 40%.
Turning to `CCCOc1ccc(C(=O)Nc2ncc([N+](=O)[O-])s2)cc1Br`, the IC50 in the series with Vero is > 100 µM. Moreover, the MIC in series [1] was 10.1 µM (≈ 3.9 µg/mL); in [2], 77.6 µM (≈ 30 µg/mL); with Mycolicibacterium aurum [3], 1 µM (≈ 0.386 µg/mL); against Mycobacterium marinum it was 4.03 µM (≈ 1.56 µg/mL); in series [4], > 129 µM; with Mycobacterium avium it was 77.7 µM (≈ 30 µg/mL). Besides, the MIC is > 129 µM in the series on Escherichia coli; > 129 µM with Streptococcus agalactiae; 2.33 µM (≈ 0.9 µg/mL) in the series on Staphylococcus aureus; > 129 µM with Pseudomonas aeruginosa; > 129 µM against Klebsiella aerogenes; > 129 µM against Klebsiella pneumoniae. Also, the Drug metabolism entry in series [6] was “Metabolite_Detected”; in series [8], “Metabolite_Notdetected”. For the same compound, in the series on Mycolicibacterium aurum [5], the inhibition of growth at 0.4 µM is > 40%. Besides, the outcome in series [7] was Active.
For `O=C(Nc1ncc([N+](=O)[O-])s1)c1ccccc1OC(F)(F)F`, the minimal inhibitory concentration (MIC) in [1] was found to be 19.6 µM (≈ 6.53 µg/mL); in series [2] it was 75 µM (≈ 25 µg/mL); in the series with Mycolicibacterium aurum [3], 4.65 µM (≈ 1.55 µg/mL); in the series on Mycobacterium marinum, 9 µM (≈ 3 µg/mL); in [4], 75 µM (≈ 25 µg/mL); against Mycobacterium avium it was 11.7 µM (≈ 3.9 µg/mL). Moreover, the minimal inhibitory concentration (MIC) against Escherichia coli was > 93.6 µM; against Streptococcus agalactiae, > 93.6 µM; against Staphylococcus aureus, 48.8 µM (≈ 16.3 µg/mL); in the series on Pseudomonas aeruginosa, 93.6 µM (≈ 31.2 µg/mL); against Klebsiella aerogenes, > 93.6 µM; in the series on Klebsiella pneumoniae, > 93.6 µM. For the same compound, in the series on Mycolicibacterium aurum [5], the inhibition of growth at 0.4 µM is > 40%.

Source of the values: ChEMBL document CHEMBL4017510, “Nitazoxanide Analogs Require Nitroreduction for Antimicrobial Activity in Mycobacterium smegmatis” (J Med Chem, 2017).
